Active and inactive are the calls of the source. No cut-off for these calls is given here.
What was measured:
[1] = molecular target: T1, Human immunodeficiency virus type 1 integrase (Human immunodeficiency virus 1, UniProt Q7ZJM1); experiment: Inhibition of wild-type HIV1 integrase strand transfer activity
Procedure, shortened: (§1)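 Recombinant wild-type HIV-1 integrase (200 nM final) preincubated with inhibitor for 30 min at 30 °C in 25 mM MOPS pH 7.2 with 50 mM NaCl, 7.5 mM MnCl2, 10% DMSO, BSA and thiols. Then 20 nM 5′-³²P-labeled 21-mer duplex substrate (21top/21bot) was added for 1 h. Quenched in formamide dye and resolved on denaturing 20% polyacrylamide–urea gel. Selectivity index = IC50(3′-processing)/IC50(strand transfer).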

[2] = Cytotoxicity against human HCT 116 cells after 72 hrs by MTT assay; type: cell-based; conditions: hct-116, 72 h
Procedure, shortened: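 HCT-116 monolayers were seeded at 8 × 10³ cells/well and attached overnight. Compounds in RPMI-1640 with 10% […] were added at a single final concentration of 10 and exposed for 72 h. MTT was then added for 4 h, crystals were dissolved in DMSO, and absorbance was read at 570 nm against blanks.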

[3] = molecular target: T1, Human immunodeficiency virus type 1 integrase; experiment: Inhibition of wild-type HIV1 integrase 3'-end processing activity; procedure, shortened: as §1
[4] = molecular target: Human immunodeficiency virus type 1 integrase (Human immunodeficiency virus 1) (UniProt Q7ZJM1); experiment: Selectivity index, ratio of IC50 for wild-type HIV1 integrase 3'-end processing activity to IC50 for wild-type HIV1 integrase strand transfer activity; procedure, shortened: as §1
Sequence of Human immunodeficiency virus type 1 integrase (Human immunodeficiency virus 1) (Q7ZJM1 as listed by the source): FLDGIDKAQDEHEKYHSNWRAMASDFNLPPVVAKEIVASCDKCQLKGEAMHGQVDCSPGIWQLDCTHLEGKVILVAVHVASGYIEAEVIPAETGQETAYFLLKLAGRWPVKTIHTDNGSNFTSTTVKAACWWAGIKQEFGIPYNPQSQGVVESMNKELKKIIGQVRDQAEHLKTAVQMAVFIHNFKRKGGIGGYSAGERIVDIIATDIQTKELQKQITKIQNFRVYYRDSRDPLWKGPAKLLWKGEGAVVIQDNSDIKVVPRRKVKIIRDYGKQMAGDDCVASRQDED

HCT-116 (Homo sapiens) = experiment: Cytotoxicity against human HCT 116 cells by MTT assay

T1 sequence (Q7ZJM1 whole entry): as the sequence (Q7ZJM1 as listed by the source) above

Compound | IC50 [1] [µM] | IC50 [3] [µM] | Ratio IC50 [4] | Activity [2] [µM] | Activity (HCT-116 (Homo sapiens))
Cc1cc(O)c(C(=O)/C=C/C=C/c2ccc(N(C)C)cc2)c(=O)o1 | > 100 | > 100 | – | > 10 | –
COc1ccc(Br)cc1/C=C/C1=[O+][B-](F)(F)Oc2cc(/C=C/c3ccc(N(C)C)cc3)oc(=O)c21 | > 100 | > 100 | – | > 10 | –
COc1ccc(Br)cc1/C=C/C(=O)c1c(O)cc(/C=C/c2ccc(N(C)C)cc2)oc1=O | 100 | > 100 | – | > 10 | –
Cc1cc(O)c(C(=O)/C=C/c2ccc(Br)cc2)c(=O)o1 | > 100 | > 100 | – | > 10 | –
Cc1cc2c(c(=O)o1)C(/C=C/c1ccc(N(C)C)s1)=[O+][B-](F)(F)O2 | > 100 | > 100 | – | > 10 | –
Cc1cc2c(c(=O)o1)C(/C=C/C=C1/N(C)c3ccccc3C1(C)C)=[O+][B-](F)(F)O2 | > 100 | > 100 | – | > 10 | –
CN(C)c1ccc(/C=C/C2=[O+][B-](F)(F)Oc3cc(/C=C/c4ccc(N(C)C)cc4)oc(=O)c32)cc1 | > 100 | > 100 | – | > 10 | –
Cc1cc2c(c(=O)o1)C(/C=C/C=C/c1ccc(N(C)C)cc1)=[O+][B-](F)(F)O2 | 100 | > 100 | – | > 10 | –
Cc1cc(O)c(C(=O)/C=C/C=C2/N(C)c3ccccc3C2(C)C)c(=O)o1 | > 100 | > 100 | – | > 10 | –
Cc1cc(O)c(C(=O)/C=C/c2ccc(F)cc2)c(=O)o1 | > 100 | 64 | < 0.7 | > 10 | –
COc1ccc(/C=C/C(=O)c2c(O)cc(/C=C/c3ccc(N(C)C)cc3)oc2=O)cc1 | > 100 | > 100 | – | > 10 | –
CN(C)c1ccc(/C=C/C(=O)c2c(O)cc(/C=C/c3ccc(N(C)C)cc3)oc2=O)cc1 | > 100 | > 100 | – | > 10 | –
COc1ccc(/C=C/C2=[O+][B-](F)(F)Oc3cc(/C=C/c4ccc(N(C)C)cc4)oc(=O)c32)cc1 | > 100 | > 100 | – | > 10 | –

These reach a lower IC50 [1]. Values come first.

IC50 [1] [µM] | IC50 [3] [µM] | Ratio IC50 [4] | Compound | Activity [2] [µM] | Activity (HCT-116 (Homo sapiens))
11 | 19 | 1.8 | Cc1cc(O)c(C(=O)/C=C/c2ccc(N(C)C)s2)c(=O)o1 | > 10 | –
7 | 13 | 1.9 | CC[NH+](CC)CC.Cc1cc2c(c(=O)o1)C(/C=C/C=C1\O[B-](F)(F)Oc3cc(C)oc(=O)c31)=[O+][B-](F)(F)O2 | > 10 | inactive
56 | > 100 | > 1.8 | Cc1cc2c(c(=O)o1)C(/C=C/c1ccc(N(C)C)cc1)=[O+][B-](F)(F)O2 | > 10 | –
16 | 9 | 0.6 | Cc1cc2c(c(=O)o1)C(/C=C/c1ccc(F)cc1)=[O+][B-](F)(F)O2 | > 10 | –
23 | 65 | 2.8 | Cc1cc(O)c(C(=O)/C=C/c2ccc(Br)s2)c(=O)o1 | > 10 | –
39 | > 100 | > 2.6 | COc1ccc(/C=C/C=C/C(=O)c2c(O)cc(C)oc2=O)cc1 | > 10 | –
3 | 9 | 3.2 | Cc1cc2c(c(=O)o1)C(/C=C/c1ccc(Br)s1)=[O+][B-](F)(F)O2 | > 10 | inactive
4 | 12 | 3.3 | Cc1cc2c(c(=O)o1)C(/C=C/c1ccc(Br)cc1)=[O+][B-](F)(F)O2 | > 10 | inactive
4 | 11 | 2.5 | COc1ccc(/C=C/C=C/C2=[O+][B-](F)(F)Oc3cc(C)oc(=O)c32)cc1 | > 10 | inactive

From ChEMBL document CHEMBL1142446, “Discovery of 3-acetyl-4-hydroxy-2-pyranone derivatives and their difluoridoborate complexes as a novel class of HIV-1 integrase inhibitors” (Bioorg Med Chem, 2008)
